Results from ChEMBL document CHEMBL1240439, “Synthesis and docking studies of novel benzopyran-2-ones with anticancer activity” (2010).

Legend:
Format in all cases: functional
SK-MEL-2 = experiment: Cytotoxicity against human SK-MEL-2 cells assessed as cell growth at 10 uM after 48 hrs by sulforhodamine B assay; details: SK-MEL-2, 48 h, read-out: Activity
HCT-116 [1] = experiment: Cytotoxicity against human HCT116 cells assessed as cell growth at 10 uM after 48 hrs by sulforhodamine B assay; details: HCT-116, 48 h, read-out: Activity
OVCAR-5 = experiment: Cytotoxicity against human OVCAR5 cells assessed as cell growth at 10 uM after 48 hrs by sulforhodamine B assay; details: OVCAR-5, 48 h, read-out: Activity
[2] = Cytotoxicity against human leukemia cells after 48 hrs by sulforhodamine B assay; details: Leukemia cell
Method in brief: (§1)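 Cells plated at 5000–40,000/well according to doubling time, then held 24 h at 37 °C, 5% CO2, with time-zero plates TCA-fixed. DMSO stocks (400× top concentration) were diluted in medium containing 50 μg/ml gentamycin, giving five 10-fold or ½-log concentrations. After 48 h, adherent cells were fixed in 10% TCA and suspension cells in 16% TCA (final), stained with 0.4% SRB, read at 515 nm. GI50, TGI and LC50 were calculated per cell line.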

SF-539 = experiment: Cytotoxicity against human SF539 cells assessed as cell growth at 10 uM after 48 hrs by sulforhodamine B assay; details: SF-539, 48 h, read-out: Activity
SNB-19 = experiment: Cytotoxicity against human SNB19 cells assessed as cell growth at 10 uM after 48 hrs by sulforhodamine B assay; details: SNB-19, 48 h, read-out: Activity
PC-3 = experiment: Cytotoxicity against human PC3 cells assessed as cell growth at 10 uM after 48 hrs by sulforhodamine B assay; details: PC-3, 48 h, read-out: Activity
BT-549 = experiment: Cytotoxicity against human BT549 cells assessed as cell growth at 10 uM after 48 hrs by sulforhodamine B assay; details: BT-549, 48 h, read-out: Activity
SR = experiment: Cytotoxicity against human SR cells assessed as cell growth at 10 uM after 48 hrs by sulforhodamine B assay; details: read-out: Activity
OVCAR-3 = experiment: Cytotoxicity against human OVCAR-3 cells assessed as cell growth at 10 uM after 48 hrs by sulforhodamine B assay; details: OVCAR-3, 48 h, read-out: Activity
[3] = Cytotoxicity against human CNS cancer cells after 48 hrs by sulforhodamine B assay; details: Cancer cell lines
Method in brief: (§2)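 Cells were plated at 5000–40,000/well according to doubling time and preincubated 24 h at 37 °C, 5% CO2. Time-zero plates were TCA-fixed. DMSO stocks were diluted in medium with gentamycin to five concentrations (10-fold or ½ log series) plus control, then incubated 48 h. Adherent cells were fixed with cold TCA (suspension cells with 16% final), stained with SRB, and read at 515 nm. GI50, TGI and LC50 were calculated per line.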

OVCAR-4 = experiment: Cytotoxicity against human OVCAR4 cells after 48 hrs by sulforhodamine B assay; details: OVCAR-4, 48 h; method in brief: as §2
HCT-116 [4] = experiment: Cytotoxicity against human HCT116 cells after 48 hrs by sulforhodamine B assay; details: HCT-116, 48 h; method in brief: as §2
A549 = experiment: Cytotoxicity against human A549 cells assessed as cell growth at 10 uM after 48 hrs by sulforhodamine B assay; details: A549, 48 h, read-out: Activity
SK-MEL-5 = experiment: Cytotoxicity against human SK-MEL-5 cells assessed as cell growth at 10 uM after 48 hrs by sulforhodamine B assay; details: SK-MEL-5, 48 h, read-out: Activity
UACC-62 = experiment: Cytotoxicity against human UACC62 cells assessed as cell growth at 10 uM after 48 hrs by sulforhodamine B assay; details: UACC-62, 48 h, read-out: Activity
RXF 393 = experiment: Cytotoxicity against human RXF393 cells assessed as cell growth at 10 uM after 48 hrs by sulforhodamine B assay; details: RXF 393, 48 h, read-out: Activity
SN12C = experiment: Cytotoxicity against human SN12C cells assessed as cell growth at 10 uM after 48 hrs by sulforhodamine B assay; details: read-out: Activity
ACHN = experiment: Cytotoxicity against human ACHN cells assessed as cell growth at 10 uM after 48 hrs by sulforhodamine B assay; details: read-out: Activity
OVCAR-8 = experiment: Cytotoxicity against human OVCAR8 cells assessed as cell growth at 10 uM after 48 hrs by sulforhodamine B assay; details: OVCAR-8, 48 h, read-out: Activity
RPMI-8226 = experiment: Cytotoxicity against human RPMI8226 cells assessed as cell growth at 10 uM after 48 hrs by sulforhodamine B assay; details: RPMI-8226, 48 h, read-out: Activity
HL-60(TB) = experiment: Cytotoxicity against human HL-60(TB) cells assessed as cell growth at 10 uM after 48 hrs by sulforhodamine B assay; details: HL-60, 48 h, read-out: Activity
UACC-257 = experiment: Cytotoxicity against human UACC257 cells assessed as cell growth at 10 uM after 48 hrs by sulforhodamine B assay; details: UACC-257, 48 h, read-out: Activity
HOP-62 = experiment: Cytotoxicity against human HOP62 cells assessed as cell growth at 10 uM after 48 hrs by sulforhodamine B assay; details: HOP-62, 48 h, read-out: Activity
MDA-MB-468 = experiment: Cytotoxicity against human MDA-MB-468 cells assessed as cell growth at 10 uM after 48 hrs by sulforhodamine B assay; details: MDA-MB-468, 48 h, read-out: Activity
[5] = Cytotoxicity against human melanoma cells after 48 hrs by sulforhodamine B assay; details: Melanoma cell; method in brief: as §1
786-0 = experiment: Cytotoxicity against human 786-0 cells assessed as cell growth at 10 uM after 48 hrs by sulforhodamine B assay; details: 786-0, 48 h, read-out: Activity
MOLT-4 = experiment: Cytotoxicity against human MOLT4 cells assessed as cell growth at 10 uM after 48 hrs by sulforhodamine B assay; details: MOLT-4, 48 h, read-out: Activity
[6] = Cytotoxicity against human renal cancer cells after 48 hrs by sulforhodamine B assay; details: Cancer cell lines; method in brief: as §1
EKVX = experiment: Cytotoxicity against human EKVX cells assessed as cell growth at 10 uM after 48 hrs by sulforhodamine B assay; details: read-out: Activity
MDA-MB-231 = experiment: Cytotoxicity against human MDA-MB-231 cells assessed as cell growth at 10 uM after 48 hrs by sulforhodamine B assay; details: MDA-MB-231, 48 h, read-out: Activity
SF-268 = experiment: Cytotoxicity against human SF268 cells assessed as cell growth at 10 uM after 48 hrs by sulforhodamine B assay; details: SF-268, 48 h, read-out: Activity
[7] = Cytotoxicity against human ovarian cancer cells after 48 hrs by sulforhodamine B assay; details: Cancer cell lines; method in brief: as §1
[8] = read-out: LC50 (the source's name)

Q: Which growth at 10 µM (SK-MEL-2) does the source give for `Cc1cc(=O)n(C(=O)COc2ccc3c(-c4ccccc4)cc(=O)oc3c2C)[nH]1` here?
A: Its growth at 10 µM is -12.2%.

Q: What about the growth at 10 µM (HCT-116 [1]) of the same compound?
A: Its growth at 10 µM is -65.9%.

Q: And the growth at 10 µM (OVCAR-5)?
A: The growth at 10 µM was 10.2%.

Q: And the GI50 [2]?
A: Its GI50 is 3.44 µM.

Q: What about the TGI [2] of the same compound?
A: The TGI was 50.8 µM.

Q: And the CC50 [2, 8]?
A: The CC50 was 94 µM.

Q: And the growth at 10 µM (SF-539)?
A: Its growth at 10 µM is -78.2%.

Q: What about the growth at 10 µM (SNB-19) of the same compound?
A: Its growth at 10 µM is 33.6%.

Q: What about the growth at 10 µM (PC-3) of the same compound?
A: The growth at 10 µM was -93%.

Q: And the growth at 10 µM (BT-549)?
A: The growth at 10 µM was -65.8%.

Q: What about the growth at 10 µM (SR) of the same compound?
A: The growth at 10 µM was 18.5%.

Q: What about the growth at 10 µM (OVCAR-3) of the same compound?
A: Its growth at 10 µM is -61.1%.

Q: And the GI50 [3]?
A: The GI50 was 2.58 µM.

Q: What about the TGI [3] of the same compound?
A: Its TGI is 8.85 µM.

Q: What about the CC50 [3, 8] of the same compound?
A: The CC50 was 27.7 µM.

Q: And the GI50 (OVCAR-4)?
A: Its GI50 is 1.95 µM.

Q: What about the TGI (OVCAR-4) of the same compound?
A: The TGI was 4.73 µM.

Q: And the GI50 (HCT-116 [4])?
A: The GI50 was 1.94 µM.

Q: What about the TGI (HCT-116 [4]) of the same compound?
A: The TGI was 3.76 µM.

Q: And the growth at 10 µM (A549)?
A: The growth at 10 µM was 0.69%.

Q: And the growth at 10 µM (SK-MEL-5)?
A: Its growth at 10 µM is -31.5%.

Q: What about the growth at 10 µM (UACC-62) of the same compound?
A: Its growth at 10 µM is -27.3%.

Q: What about the growth at 10 µM (RXF 393) of the same compound?
A: The growth at 10 µM was -37%.

Q: And the growth at 10 µM (SN12C)?
A: Its growth at 10 µM is -69.3%.

Q: What about the growth at 10 µM (ACHN) of the same compound?
A: Its growth at 10 µM is 41.6%.

Q: And the growth at 10 µM (OVCAR-8)?
A: The growth at 10 µM was -30.5%.

Q: And the growth at 10 µM (RPMI-8226)?
A: The growth at 10 µM was -18.2%.

Q: What about the growth at 10 µM (HL-60(TB)) of the same compound?
A: Its growth at 10 µM is -66.6%.

Q: What about the growth at 10 µM (UACC-257) of the same compound?
A: Its growth at 10 µM is 6.57%.

Q: What about the growth at 10 µM (HOP-62) of the same compound?
A: The growth at 10 µM was -18.6%.

Q: And the growth at 10 µM (MDA-MB-468)?
A: Its growth at 10 µM is -8.13%.

Q: What about the GI50 [5] of the same compound?
A: Its GI50 is 4.65 µM.

Q: What about the TGI [5] of the same compound?
A: Its TGI is 43.2 µM.

Q: What about the CC50 [5, 8] of the same compound?
A: The CC50 was 72.4 µM.

Q: And the growth at 10 µM (786-0)?
A: Its growth at 10 µM is -58.8%.

Q: What about the growth at 10 µM (MOLT-4) of the same compound?
A: The growth at 10 µM was 22.7%.

Q: What about the GI50 [6] of the same compound?
A: The GI50 was 10.7 µM.

Q: And the TGI [6]?
A: The TGI was 21.4 µM.

Q: What about the CC50 [6, 8] of the same compound?
A: The CC50 was 55.2 µM.

Q: And the growth at 10 µM (EKVX)?
A: Its growth at 10 µM is -33.6%.

Q: And the growth at 10 µM (MDA-MB-231)?
A: Its growth at 10 µM is -30%.

Q: What about the growth at 10 µM (SF-268) of the same compound?
A: Its growth at 10 µM is 2.94%.

Q: What about the GI50 [7] of the same compound?
A: The GI50 was 8.53 µM.

Q: What about the TGI [7] of the same compound?
A: The TGI was 28.7 µM.

Q: And the CC50 [7, 8]?
A: Its CC50 is 52 µM.
